Assay outcomes from PubChem BioAssay.
Runt-CBFb FRET: blocks binding of human RUNX1 Runt domain to CBFb; Q01196+Q13951; Cerulean-Runt/Venus-CBFb FRET ratio 530/480, 1 h; inhibition, % at 20 µM; 220,000 tested, 0.46% active; AID 1496;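 active means inhibition over about 50% at 20 µM in the single-dose screen, limit read from the data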;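 further: 0% = DMSO wells and 100% = excess unlabeled CBFb competitor control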
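Measured by: fluorescence energy transfer, 422 nm excitation, 530/480 nm emission; test system: Cerulean-tagged RUNX1 Runt domain (FRET donor) fusion protein; buffer or medium: Tris pH 7.5 buffer with BSA; compound: one dose, 20 µM compound, 1% DMSO; times: two 1 h room-temperature incubations shielded from light; benchmarks: unlabeled CBFb 5 µM, positive control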
MEX-5 binding: C. elegans MEX-5 TCR-2 RNA binding activity; Q9XUB2; MEX-5/FITC-TCR2 RNA binding, fluorescence polarization; stronger effect = lower value; activity score (negative = inhibition of binding), % at 10 µM; 300,000 tested, 0.38% active; AID 1832;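 active means inhibition past about -25% in most replicates, and total fluorescence under double the plate's negative control median, limit read from the data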;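 further: 0% = DMSO and -100% = 5 µM competing unlabeled TCR2 RNA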
KLK7 zymogen act: activators of human kallikrein-7 zymogen; P49862; purified proKLK7, EDANS-DABCYL substrate fluorescence; 100% is mature enzyme control, 0% vehicle; activation, % at 7 µM; 370,000 tested, 0.9% active; AID 652039;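 active means activation above the mean of all tested compounds plus 3 SD, computed per campaign excluding outliers beyond control limits, cut at about 13% in these data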
Target sequence (P49862 whole entry, looked up): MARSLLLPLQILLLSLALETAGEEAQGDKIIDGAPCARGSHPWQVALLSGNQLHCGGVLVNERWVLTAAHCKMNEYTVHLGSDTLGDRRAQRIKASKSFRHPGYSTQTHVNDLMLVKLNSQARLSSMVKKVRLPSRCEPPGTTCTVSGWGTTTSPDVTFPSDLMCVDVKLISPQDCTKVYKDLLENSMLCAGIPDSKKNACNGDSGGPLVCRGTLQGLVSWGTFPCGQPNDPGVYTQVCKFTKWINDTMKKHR
Runt-SMMHC FRET: blocks binding of human RUNX1 Runt domain to CBFb-SMMHC; 220,000 tested, 0.74% active; Q01196+Q13951; AID 1434; inhibition, % at 20 µM; Cerulean-Runt/Venus-CBFb-SMMHC FRET ratio 530/480, 1 h;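 active means mean inhibition across duplicate retests at 20 µM reaching about 50%, limit read from the data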;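 further: 0% = DMSO wells and 100% = wells with excess untagged CBFb-SMMHC; inhibitors lower the FRET ratio by blocking Runt binding to CBFb-SMMHC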
RanGTP-Imp inh: disruptors of Ran-importin-beta complex formation – biochemical, FRET, CFP-Ran, YFP-importin-beta, homogeneous, primary screen. cell-free CFP-Ran/YFP-importin-beta FRET ratio. inhibition, % (test concentration not listed). 300,000 tested, 1.1% active. AID 2216;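 active means more than half of the replicate wells show a fall in the fluorescence ratio signal beyond about 16%, limit read from the data, passing the limit was not always enough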;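 further: 0% = DMSO wells and 100% = Ran loaded with GDP instead of GTP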
proKLK7 act conf: proKLK7 activation, confirmation; shares compounds with KLK7 zymogen act; purified proKLK7, EDANS-DABCYL substrate fluorescence; scaled: vehicle 0, mature enzyme 100; activation, % at 7 µM; 3,200 tested, 68% active; AID 686949;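 active means activation, as change over the incubation, above the mean of all tested compounds plus 3 SD, cut at about 13% in these data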
EDANS interfere: optically interferes with EDANS-DABCYL signal, flagging KLK7 hits | shares compounds with KLK7 zymogen act | EDANS-DABCYL substrate fluorescence interference, no enzyme, 4 h; solvent 0%, active enzyme control 100% | activation, % at 7 µM | 3,200 tested, 80% active | AID 686952;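 active means activation above the all-compound mean plus 3 SD, ignoring values outside control-based bounds, cut at about 4.8% in these data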;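 further: value is the 4 h activation minus the activation read at time zero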
An asterisk follows results filed as active; ? = inconclusive; / = no result shown. The list is not random: actives were taken first. Their share in the collection is about 2.1%.

SMILES	Runt-CBFb FRET	MEX-5 binding	KLK7 zymogen act	Runt-SMMHC FRET	RanGTP-Imp inh	proKLK7 act conf	EDANS interfere
COC(=O)[C@H]1C[C@@]2(C)c3ccccc3N(S(=O)(=O)c3ccccc3)[C@H]2N1	/	/	0	/	/	/	/
COc1ccc2nc3ccccc3[n+]([O-])c2c1	/	/	27*	/	/	32*	34*
Cc1cc(N2CCN(c3ccccc3)CC2)nc2ccccc12	/	1	1	/	-5	/	/
CC1(C)NC(=O)N(CC(=O)OCC(=O)N2CCN(S(=O)(=O)c3ccccc3)CC2)C1=O	/	/	0	/	/	/	/
COc1ccc(-c2cc(C(F)F)n3ncc(C(=O)N4CCSCC4)c3n2)cc1	0	2	-101	1	2	/	/
Cc1cc(N2CCN(C)CC2)n2cc(-c3ccc(F)cc3)nc2n1	-1	0	32*	-1	8	6	6.5*
CN(c1ccccc1)S(=O)(=O)c1cccc(NC(=O)CCNC(=O)c2ccco2)c1	/	/	-1	/	/	/	/
Cc1ccc(-c2nc3ccccn3c2Nc2ccccc2)o1	48	1	28*	23	-4	63*	68*
Cn1ccnc1C(=O)O[C@@H]1CCC[C@@]2(C(=O)N(Cc3ccccc3)c3ccccc32)[C@H]1NC(=O)CCc1ccccc1	/	/	0	/	/	/	/
CCC(C(=O)N1CCc2cc(OC)c(OC)cc2C1)c1ccccc1 (centres undefined)	1	0	0	1	1	/	/
Cc1[nH]nc2c1C(C1CC=CCC1)C(C#N)=C(N)O2 (centres undefined)	1	/	0	1	/	/	/
COc1ccc(-c2c(C)c3ccc(OCC(C)=O)cc3oc2=O)cc1	-2	-1	/	0	-1	/	/
CCN(C(=O)c1cc2c(=O)n3ccccc3nc2n1C)C1CCCCC1	/	1	67*	/	?	66*	80*
CCCc1cc(=O)oc2c3c(cc(OCC(=O)N4CCC(C(=O)O)CC4)c12)OC(C)(C)CC3	/	/	65*	/	/	77*	76*
CC1(C)CC(=O)C=C(Nc2ccc(F)c(Cl)c2)C1	/	2	0	/	4	/	/
Cc1ccc(-c2nc3ncccn3c2NC(=O)C2CC2)cc1	-2	-1	17*	3	1	32*	45*
COc1ccc(-c2cc(C(=O)N3CCOCC3)c3cc(C)ccc3n2)cc1	2	3	64*	2	2	15*	21*
Cc1cc(C)c(NC(=O)Cn2nnc(C(=O)NCc3ccc4c(c3)OCO4)c2N)c(C)c1	/	-2	/	/	1	/	/
c1coc(C2Nc3ccccc3-c3nc4ccccc4n32)c1 (centres undefined)	3	4	16*	-2	-1	39*	40*
CN(C)S(=O)(=O)c1cccc(-c2cn3cccnc3n2)c1	1	2	39*	-5	?	57*	62*
CC(=O)Nc1ccc(S(=O)(=O)NCCNS(=O)(=O)c2ccc(NC(C)=O)cc2)cc1	/	-1	0	/	?	/	/
CCN(C(=O)c1cc2c(=O)n3ccccc3nc2n1CCCOC)C1CCCCC1	/	-2	55*	/	2	76*	78*
O=c1c2ccccc2oc2cc(NCCCn3ccnc3)ccc12	/	-14	63*	/	58*	66*	60*
O=C(NCCc1ccccc1)OCc1cn(Cc2cc(F)ccc2F)nn1	/	/	0	/	/	/	/
COP(=O)(c1ccc(N(C)C)cc1)C(O)c1ccccc1 (centres undefined)	/	-2	29*	/	-3	0	0
SMILES	Runt-CBFb FRET	MEX-5 binding	KLK7 zymogen act	Runt-SMMHC FRET	RanGTP-Imp inh	proKLK7 act conf	EDANS interfere
NC1=Nc2cccc3cccc1c23	1	/	53*	-18	5	25*	27*
O=C(Nc1ccc(OC(F)(F)F)cc1)Nc1c(-c2ccc(C(F)(F)F)cc2)nc2ncccn12	/	/	1	/	/	/	/
COc1ccccc1Cc1c(-c2ccco2)nc2c3ccccc3ccn12	/	/	-3	/	/	/	/
CCCNC(=O)COC(=O)c1cc(-c2ccc(OC)cc2)nc2ccccc12	2	-1	52*	14	0	-71	-60
CCN(c1cccc(C)c1)S(=O)(=O)c1cc2c3c(c1)CCN3C(=O)CC2	/	4	0	/	-3	/	/
N#Cc1nc(/C=C/c2ccccc2)oc1NCCCN1CCOCC1	14	-1	32*	32	4	75*	71*
Cn1cc(C(=O)Nc2ccc(F)c(Cl)c2)cn1	0	1	0	4	-3	/	/
CN1CCCC1CCNc1ccc2oc3ccccc3c(=O)c2c1 (centres undefined)	/	-5	2	/	-73	/	/
COc1ccc2c(c1)c1ncn(CCc3ccccc3)c(=O)c1n2C	-3	1	-6	-3	-6	/	/
CNc1oc(/C=C/c2ccccc2)nc1C#N	33	0	80*	84*	0	64*	68*
O=C(O)c1cc(S(=O)(=O)N(Cc2ccccc2)c2ccc(Cl)cc2)ccc1Cl	/	-2	0	/	0	/	/
CSCCC(C(=O)NCc1ccccc1)n1c(Cc2cc(F)cc(F)c2)nc2ccccc21 (centres undefined)	/	/	0	/	/	/	/
O=C(Cn1cc(COc2c(F)c(F)c(Br)c(F)c2F)nn1)c1ccc(O)cc1	/	/	0	/	/	/	/
O=C(NCCc1ccccc1)C1CCN(S(=O)(=O)c2cccc3nsnc23)CC1	0	-1	0	-10	2	/	/
COc1ccc(-c2cc3ccc(OC(C)C(=O)O)cc3oc2=O)cc1 (centres undefined)	/	-3	70*	/	9	70*	68*
Cc1ccc([N+](=O)[O-])cc1S(=O)(=O)Nc1ccc(N2CCOCC2)cc1	2	2	0	0	0	/	/
CC(C)OC(=O)CC(=O)CSc1nc2c(cc1C#N)CCCC2	39	-1	20*	44	10	71*	77*
Cc1ccc(N2CC(C(=O)OCC(=O)Nc3ccccc3C)CC2=O)cc1 (centres undefined)	/	/	0	/	/	/	/
CC(C)OC(=O)CC(=O)CSc1nc2c(cc1C#N)CCC2	37	1	22*	32	10	90*	92*
c1coc(-c2nc3nc4ccccc4nc3n2CC2CCCO2)c1 (centres undefined)	12	0	22*	26	11	8	13*
O=C(NCCc1ccc(Cl)cc1)c1ccc2nc[nH]c2c1	2	0	1	-1	-1	/	/
Cc1ccc(/C=c2\sc3nc(-c4ccccc4Br)nn3c2=O)o1	25	-5	0	1	-1	/	/
